Assay results reported in paper PMC5854750 (European Journal of Drug Metabolism and Pharmacokinetics, 2017).

Experiments:
healthy male volunteers [1] = experiment: Single-rising dose; format: in vivo, human
[2] = SRD component: plasma and urine pharmacokinetics; format: in vivo, human
[3] = Bioavailability/food effect; format: in vivo; details: male, human, plasma, oral, 25 mg, Median t max
Summary of the method: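 Healthy men (18–45 y, BMI 18.5–29.9 kg/m2) in a randomised crossover received single oral 25 mg doses as tablet fasted, tablet after a high-fat, high-calorie meal, or 5-mg/mL solution fasted. Washout was at least 14 days, and PK sampling ran to Day 9 per period. Plasma was assayed by validated LC-MS/MS over 1.00–1000 nM (linear calibration, 1/x² weighting, QC in K3-EDTA plasma). Adjusted gMean ratios are reported with 90% CI.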

healthy male volunteers [4] = experiment: BA/FE component: safety and tolerability; format: in vivo, human; details: Part 2 (BA/FE), 25 mg, six of 11 subjects
Summary of the method: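 Open-label, randomised three-way crossover in 12 healthy men (18–45 y, BMI 18.5–29.9 kg/m2). Each received single oral 25 mg doses: tablet fasted, tablet after a standardised high-fat, high-calorie meal, and 5-mg/mL solution fasted, in one of six sequences. Washout between periods was at least 14 days. Safety was monitored to Day 9 of each period, with spontaneous AEs recorded by onset, end time and intensity.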

[5] = cited from earlier work

C[C@@H](Oc1ccc(S(C)(=O)=O)cc1C(=O)N1C[C@@H]2C[C@]2(c2cc(C(F)(F)F)on2)C1)C(F)(F)F [BI 425809]
Subjects with at least one AE assessed as related to treatment (healthy male volunteers [1]; Part 1 (SRD), 27 of 72 subjects (includes placebo subjects)): 37.5%
Changes from baseline of QTcF interval, QT interval or heart rate vs placebo (healthy male volunteers [1]; Part 1, any of the doses tested): no statistically relevant differences
Colour discrimination and visual acuity tests (healthy male volunteers [1]; SRD): no changes from baseline
Incidence of AEs (healthy male volunteers [1]; SRD, 0.5-mg group): 16.7%
Incidence of AEs (healthy male volunteers [1]; SRD, 150-mg group): 100%
Subjects with eye disorder AE (photopsia, blurred vision or chromatopsia) (healthy male volunteers [1]; SRD, 150-mg group, n = 6): all six subjects
Subjects with at least one AE (healthy male volunteers [1]; SRD, all BI 425809 doses 0.5–150 mg, 34/54 subjects): 63.0%
Bond–Lader VAS scores of other items (calmness, contentment, external and internal perception) (healthy male volunteers [1]; SRD, dose levels of 100 and 150 mg): increased
Bond and Lader VAS and Bowdle VAS scores for subjective feelings of sedation (healthy male volunteers [1]; SRD, doses of 10 mg and greater): increase
Subjects with abnormalities on the Amsler grid test (healthy male volunteers [1]; SRD, one each at 25 and 100 mg): two subjects
Maximally tolerated dose (healthy male volunteers [1]; SRD, single oral dose, escalation terminated owing to dose-limiting AEs): 150 mg
ECG findings (healthy male volunteers [1]; both parts): No clinically relevant abnormal findings
Neurological examination findings (healthy male volunteers [1]; both parts): No clinically relevant abnormal findings
Subjects with at least one AE assessed as related to treatment (healthy male volunteers [1]; both parts, 33/83 subjects (includes placebo subjects)): 39.8%
Changes in laboratory parameters, hormone levels, haematology or vital signs (healthy male volunteers [1]; either part of the study): no clinically relevant changes
Time to disappearance of headache (healthy male volunteers [1]; first day of dosing): ≤ 12 h
Tolerability (healthy male volunteers [1]; single dose, anticipated therapeutic dose range of 5–25 mg): generally well-tolerated
Fractional renal excretion ([2]; SRD, similar across all dose groups): 5%
Tmax ([2]; male, human, plasma, oral): ~0.75 h
half-life ([2]; male, human, plasma, oral): 32.5 to 47 h
Tmax ([3]; 25-mg solution, fasted): 0.875 h
Tmax ([3]; 25-mg tablet, fasted): 4 h
Tmax ([3]; 25-mg tablet, fed): 1.77 h
Subjects with at least one AE assessed as related to treatment (healthy male volunteers [4]): 54.5%
Biopharmaceutics Classification System class [5]: Class II
Permeability [5]: high
